# Results collected from several papers.
# Protocols differ between the studies behind these lines.
# Target: Muscle, skeletal receptor tyrosine-protein kinase (MUSK, Homo sapiens, UniProt O15146)
# One construct used (O15146 24-869): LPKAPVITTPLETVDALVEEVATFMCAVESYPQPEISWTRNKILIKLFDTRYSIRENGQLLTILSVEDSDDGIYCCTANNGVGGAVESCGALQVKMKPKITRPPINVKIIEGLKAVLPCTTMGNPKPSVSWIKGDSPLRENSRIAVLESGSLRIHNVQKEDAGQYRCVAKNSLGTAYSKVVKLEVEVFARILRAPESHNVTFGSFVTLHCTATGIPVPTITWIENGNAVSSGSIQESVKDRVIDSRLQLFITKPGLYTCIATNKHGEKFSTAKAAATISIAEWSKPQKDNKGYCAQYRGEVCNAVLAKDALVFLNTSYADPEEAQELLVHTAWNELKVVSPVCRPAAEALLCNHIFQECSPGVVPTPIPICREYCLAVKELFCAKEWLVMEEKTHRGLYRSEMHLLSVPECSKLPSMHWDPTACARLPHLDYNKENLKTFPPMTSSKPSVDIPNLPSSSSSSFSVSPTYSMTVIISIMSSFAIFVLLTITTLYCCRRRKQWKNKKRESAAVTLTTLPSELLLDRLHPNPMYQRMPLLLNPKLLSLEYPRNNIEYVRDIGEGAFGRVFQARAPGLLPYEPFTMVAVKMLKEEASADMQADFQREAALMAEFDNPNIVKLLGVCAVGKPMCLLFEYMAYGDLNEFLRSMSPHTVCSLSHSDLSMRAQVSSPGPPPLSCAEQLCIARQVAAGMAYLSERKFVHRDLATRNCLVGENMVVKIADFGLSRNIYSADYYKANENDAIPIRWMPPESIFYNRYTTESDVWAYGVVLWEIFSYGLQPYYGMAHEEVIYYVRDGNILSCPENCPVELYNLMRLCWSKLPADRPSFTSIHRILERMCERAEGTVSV
Structure (SMILES),test,setting,measurement,value
C#Cc1cc(-c2cc(Nc3nc(N[C@@H](C)c4ccc(F)cn4)ncc3Cl)n[nH]2)ccc1C=O,"enzyme activity, inhibitor",0.2 µM,inhibition,100%
CC(C)S(=O)(=O)c1ccc2nccc(Nc3ccc4sc(C5CCCC5)nc4c3)c2c1,"enzyme activity, inhibitor",1 µM,activity vs control,101%
Cc1ccc(NC(=O)c2ccnc(C(F)(F)F)c2)cc1-c1cc(OCCO)nc(N2CCOCC2)c1,"binding, competition with immobilised ligand",1 µM,remaining binding,91%
CO[C@@H]1[C@H](N(C)C(=O)c2ccccc2)C[C@H]2O[C@]1(C)n1c3ccccc3c3c4c(c5c6ccccc6n2c5c31)C(=O)NC4,"enzyme activity, inhibitor",1 µM,inhibition,0%
CCCCC(=O)Nc1ccc(-c2ccc3ncn(CCC)c(=O)c3c2)cn1,"binding, competition with immobilised ligand",0.5 µM,remaining binding,93%
C1=C/COCc2cc(ccc2OCCN2CCCC2)Nc2nccc(n2)-c2cccc(c2)COC/1,binding,0.1 µM,remaining binding,89%
CN1CCN(C(=O)c2ccc(NC(=O)Nc3ccc(N(C)c4ccnc(Nc5ccc(CS(C)(=O)=O)cc5)n4)cc3)cc2)CC1,"binding, competition with immobilised ligand",1 µM,remaining binding,11%
C=CC(=O)N1CCC([C@@H]2CCNc3c(C(N)=O)c(-c4ccc(Oc5ccccc5)cc4)nn32)CC1,"enzyme activity, inhibitor",1 µM,inhibition,16%
